Published values pooled from the literature.
Each line is one published result; the experiments were not run side by side.
Target: RAC-alpha serine/threonine-protein kinase (AKT1, Homo sapiens, UniProt P31749)

COc1ccnn2ncc(-c3ccnc(N(C)C)n3)c12
remaining binding (binding; 1 µM): 100%

O=C(NCCCN1CCOCC1)c1ccc(Nc2nccc(-c3cc4ccccc4s3)n2)cc1
remaining binding (binding; competition with immobilised ligand; 1 µM): 100%

COc1ncc2cc3ccccc3nc2c1C#N
remaining binding (cell-free assay; competition with immobilised ligand; 5 µM): 92%

COc1cnc(Nc2cccc(S(N)(=O)=O)c2)nc1N1CCN(c2ccccc2)C(=O)C1
remaining binding (binding; competition with immobilised ligand; 1 µM): 100%

CCN1CCN(Cc2ccc(C(=O)Nc3ccc(C)c(Oc4ccc5c(c4)CC(=O)N5)c3)cc2C(F)(F)F)CC1
remaining binding (binding; competition with immobilised ligand; 1 µM): 94%

C[C@@H]1CN(c2ccc3ncc(-c4ccc5[nH]nc(C6CC6)c5c4)n3n2)C[C@H](C)O1
remaining binding (binding; competition with immobilised ligand; 50 nM): 98%

O=C(NCc1ncc(C(F)(F)F)cc1Cl)c1ccc2c(c1)C1(CCS(=O)(=O)CC1)[C@@H](C1CC1)N2S(=O)(=O)c1ccc(F)cc1
remaining binding (cell-free assay; competition with immobilised ligand; 1 µM): 94%

CN(C)c1ncc(F)c(-c2cnn3ncccc23)n1
remaining binding (binding; 1 µM): 100%

CS(=O)(=O)N1CCCC(NC(=O)[C@H](CCC2CCCCC2)NC(=O)c2ccc(CNC(=O)c3cnc4ccccn34)cc2)C1 (stereo partly shown)
remaining binding (cell-free assay; competition with immobilised ligand; 0.1 µM): 100%

C[C@H]1CCN(c2nccc(-c3cnn4ncccc34)n2)C1
remaining binding (binding; 1 µM): 92%

O=C(Nc1cccnn1)N1CCC(=Cc2cccc(Oc3ccc(C(F)(F)F)cn3)c2)CC1
remaining binding (cell-free assay; competition with immobilised ligand; 1 µM): 93%

c1cnn2ncc(-c3ccnc(N4CCC45COC5)n3)c2c1
remaining binding (binding; 1 µM): 95%

O=C(Nc1c[nH]nc1C(=O)NC1CCNCC1)c1cc(F)cc(F)c1
remaining binding (binding; competition with immobilised ligand; 1 µM): 92%

O=C(NCCCN1CCOCC1)c1ccc(Nc2ncc(Cl)c(-c3ccc(Cl)s3)n2)cc1
remaining binding (binding; competition with immobilised ligand; 1 µM): 100%

O=C(NCCCC1CCCCC1)c1ccc(CNC(=O)c2cnn(-c3ccccc3)c2C(F)(F)F)cc1
remaining binding (cell-free assay; competition with immobilised ligand; 0.1 µM): 100%

CC(C)(C)c1ccc(-c2nc(CBr)nn2-c2cccc(O)c2)cc1
remaining binding (cell-free assay; competition with immobilised ligand; 10 µM): 94%

CN(CCCC(F)(F)F)c1nccc(-c2cnn3ncccc23)n1
remaining binding (binding; 1 µM): 100%

N#Cc1ccc(Nc2ccc3[nH]c(=O)[nH]c3c2)c(Cl)c1
remaining binding (cell-free assay; competition with immobilised ligand; 1 µM): 67%

Cc1cnn2ncc(-c3ccnc(N(C)C)n3)c2c1
remaining binding (binding; 1 µM): 94%

CN1CCN(c2cnc3c(C4CCN(C(=O)c5ccc(OC(F)(F)F)cc5N)CC4)ncnc3c2)CC1
remaining binding (cell-free assay; competition with immobilised ligand; 1 µM): 100%

N[C@H]1CCN(c2nccc(-c3cnn4ncccc34)n2)C1
remaining binding (binding; 1 µM): 97%

O=C(c1ccc(Nc2nccc(-c3cc4ccccc4s3)n2)cc1)N1CCC(N2CCCC2)CC1
remaining binding (binding; competition with immobilised ligand; 1 µM): 100%

O=C(Nc1cnc(Oc2ccc(F)cc2)nc1)N1CCc2ncccc2[C@@H]1c1ccc(F)cc1
remaining binding (cell-free assay; competition with immobilised ligand; 1 µM): 100%

COc1cnc(Nc2cccc(S(N)(=O)=O)c2)nc1N1CCN(c2ccccc2)CC1
remaining binding (binding; competition with immobilised ligand; 1 µM): 100%

c1cncc(-c2cccc(Nc3nccc(NC4CCCCC4)n3)c2)c1
remaining binding (binding; competition with immobilised ligand; 10 µM): 71%
